Results as given in ChEMBL document CHEMBL1629436, “Synthesis and biological evaluation of new camptothecin derivatives obtained by modification of position 20” (Bioorg Med Chem, 2010).
Each block holds one compound with its values, some of them ahead of it. Activity calls are given as the source filed them. The rule behind the calls is not given here.

Columns and labels:
A-431 = assay: Cytotoxicity against human A431 cells after 72 hrs by trypan blue assay; format: functional, cell-based; settings: A-431, 72 h
Method in brief: (§1)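 A-431, HeLa and HL-60 cells at 4×10^4 per well, incubated 24 h. HeLa and A-431 then received fresh medium. Graded compound concentrations were added for a further 72 h at 37 °C, 5% CO2. Viability was counted by Trypan blue exclusion. IC50 is the concentration giving 50% reduction in cell number versus control: ≥3 independent experiments, triplicate samples, mean ± SD.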

HeLa = assay: Cytotoxicity against human HeLa cells after 72 hrs by trypan blue assay; format: functional, cell-based; method in brief: as §1
HL-60 = assay: Cytotoxicity against human HL60 cells after 72 hrs by trypan blue assay; format: functional, cell-based; settings: HL-60, 72 h; method in brief: as §1
A2C12 [1] = assay: Cytotoxicity against mouse A2C12 cells after 24 to 96 hrs by MTS assay; format: functional, cell-based
Method in brief: (§2)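 Mouse transgenic lines plated at 10^3 cells/well and left 24 h to attach. Drugs diluted in medium were added for 24 or 96 h. CellTiter 96 AQueous One (MTS) reagent was then added for 1 h at 37 °C, with absorbance read at 490 nm. Each condition was run in quintuplicate, and cytotoxicity was expressed as percent of controls.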

yB8 [2] = assay: Cytotoxicity against mouse yB8 cells after 24 to 96 hrs by MTS assay; format: functional, cell-based; method in brief: as §2
yD12 [3] = assay: Cytotoxicity against mouse yD12 cells after 24 to 96 hrs by MTS assay; format: functional, cell-based; method in brief: as §2
Mus musculus [4] = species: Mus musculus; assay: Cytotoxicity against mouse betaD10 cells after 24 to 96 hrs by MTS assay; format: functional, cell-based; method in brief: as §2
yA7 [5] = assay: Cytotoxicity against mouse yA7 cells after 24 to 96 hrs by MTS assay; format: functional, cell-based; method in brief: as §2
yA3 [6] = assay: Cytotoxicity against mouse yA3 cells after 24 to 96 hrs by MTS assay; format: functional, cell-based; method in brief: as §2
B3 [7] = assay: Cytotoxicity against mouse B3 cells after 24 to 96 hrs by MTS assay; format: functional, cell-based; method in brief: as §2
Mus musculus [8] = species: Mus musculus; assay: Cytotoxicity against mouse betaD5 cells after 24 to 96 hrs by MTS assay; format: functional, cell-based; method in brief: as §2
A2B1 [9] = assay: Cytotoxicity against mouse A2B1 cells after 24 to 96 hrs by MTS assay; format: functional, cell-based; method in brief: as §2
Craf/Cmyc [10] = assay: Cytotoxicity against mouse Craf/Cmyc cells after 24 to 96 hrs by MTS assay; format: functional, cell-based; method in brief: as §2
Nucleic Acid = assay: Binding affinity to salmon testes DNA by linear flow dichroism analysis; format: nucleic-acid assay; settings: Salmonidae
Method in brief: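 Salmon testes DNA (1.9 × 10^-3 M) in ETN buffer (10 mM Tris, 10 mM NaCl, 1 mM EDTA, pH 7). Linear dichroism spectra were recorded at 25 °C over a range of [drug]/[DNA] ratios on a spectropolarimeter converted for LD.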

Bos taurus = species: Bos taurus; assay: Inhibition of calf thymus topoisomerase 1-mediated relaxation of supercoiled pBR322 at 100 uM after 60 mins using ethidium bromide staining by agarose gel electrophoresis
Method in brief: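 Supercoiled pBR322 (0.25 µg) with 2 U calf thymus topoisomerase I and test compound, 60 min at 37 °C in 20 µl reaction buffer. Stopped with SDS/bromophenol blue/glycerol plus 50 µg/mL proteinase K, 30 min at 37 °C. Run on 1% agarose at room temperature, stained with ethidium bromide 1 µg/mL in TAE, imaged under UV.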

[11] = target: DNA topoisomerase 2-alpha (Homo sapiens) (UniProt P11388); assay: Inhibition of human recombinant topoisomerase 2alpha-mediated relaxation of supercoiled pBR322 at up to 100 uM after 60 mins using ethidium bromide staining by agarose gel electrophoresis
Method in brief: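 Supercoiled pBR322 (0.25 µg) with 1 U human recombinant topoisomerase IIα and test compound, 60 min at 37 °C in 20 µl reaction buffer. Stopped with SDS/bromophenol blue/glycerol plus 50 µg/mL proteinase K, 30 min at 37 °C. Separated on 1% agarose at room temperature, ethidium bromide stained (1 µg/mL, TAE), UV-visualized.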

HUVEC = assay: Antiangiogenic activity in HUVEC cocultured with human PaSMC assessed as inhibition of capillary-like network formation up to 200 nM after 72 hrs; format: functional, cell-based
Method in brief: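 Primary HUVEC (passage 5, retrovirally labelled with RFP) and pulmonary artery vSMC (passage 5) co-seeded at 5×10^4 PaSMC plus 10×10^3 HUVEC per well in EGM-2, briefly spun at 200 g, attached 3 h. Compounds were then added at final 2–200 nM, two replicates per concentration. Networks formed over 72 h at 37 °C, 5% CO2, followed by automated imaging and image analysis of tube formation.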

A2B1 [12] = assay: Induction apoptosis in mouse A2B1 cells assessed as relative caspase activity at 10 uM/L after 2 hrs by rhodamine 110 fluorescence assay; format: functional, cell-based
Method in brief: (§3)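 Cells were pretreated with compound (10 µmol/L) for 2 h. The cell-permeable caspase substrate (Asp)2-rhodamine 110 (10 µmol/L) was then added for 2 h more. Caspase cleavage releases fluorescent rhodamine 110, and the read-out was mean fluorescence.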

A2C12 [13] = assay: Induction apoptosis in mouse A2C12 cells assessed as relative caspase activity at 10 uM/L after 2 hrs by rhodamine 110 fluorescence assay; format: functional, cell-based; method in brief: as §3
B3 [14] = assay: Induction apoptosis in mouse B3 cells assessed as relative caspase activity at 10 uM/L after 2 hrs by rhodamine 110 fluorescence assay; format: functional, cell-based; method in brief: as §3
Mus musculus [15] = species: Mus musculus; assay: Induction apoptosis in mouse betaD5 cells assessed as relative caspase activity at 10 uM/L after 2 hrs by rhodamine 110 fluorescence assay; format: functional, cell-based; method in brief: as §3
Mus musculus [16] = species: Mus musculus; assay: Induction apoptosis in mouse betaD10 cells assessed as relative caspase activity at 10 uM/L after 2 hrs by rhodamine 110 fluorescence assay; format: functional, cell-based; method in brief: as §3
Craf/Cmyc [17] = assay: Induction apoptosis in mouse Craf/Cmyc cells assessed as relative caspase activity at 10 uM/L after 2 hrs by rhodamine 110 fluorescence assay; format: functional; method in brief: as §3
yA3 [18] = assay: Induction apoptosis in mouse yA3 cells assessed as relative caspase activity at 10 uM/L after 2 hrs by rhodamine 110 fluorescence assay; format: functional, cell-based; method in brief: as §3
yA7 [19] = assay: Induction apoptosis in mouse yA7 cells assessed as relative caspase activity at 10 uM/L after 2 hrs by rhodamine 110 fluorescence assay; format: functional, cell-based; method in brief: as §3
yB8 [20] = assay: Induction apoptosis in mouse yB8 cells assessed as relative caspase activity at 10 uM/L after 2 hrs by rhodamine 110 fluorescence assay; format: functional, cell-based; method in brief: as §3
yD1 [21] = assay: Induction apoptosis in mouse yD1 cells assessed as relative caspase activity at 10 uM/L after 2 hrs by rhodamine 110 fluorescence assay; format: functional, cell-based; method in brief: as §3
yD12 [22] = assay: Induction apoptosis in mouse yD12 cells assessed as relative caspase activity at 10 uM/L after 2 hrs by rhodamine 110 fluorescence assay; format: functional, cell-based; method in brief: as §3
A2B1 [23] = assay: Induction apoptosis in mouse A2B1 cells assessed as ROS production at 10 uM/L using DCFH-DA by flow cytometry relative to control; format: functional, cell-based
Method in brief: (§4)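 Transgenic mouse cells exposed to compound at 10 µmol/L. ROS generation was measured by flow cytometry using the probe DCFH-DA.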

A2C12 [24] = assay: Induction apoptosis in mouse A2C12 cells assessed as ROS production at 10 uM/L using DCFH-DA by flow cytometry relative to control; format: functional, cell-based; method in brief: as §4
B3 [25] = assay: Induction apoptosis in mouse B3 cells assessed as ROS production at 10 uM/L using DCFH-DA by flow cytometry relative to control; format: functional, cell-based; method in brief: as §4
Mus musculus [26] = species: Mus musculus; assay: Induction apoptosis in mouse betaD5 cells assessed as ROS production at 10 uM/L using DCFH-DA by flow cytometry relative to control; format: functional, cell-based; method in brief: as §4
Mus musculus [27] = species: Mus musculus; assay: Induction apoptosis in mouse betaD10 cells assessed as ROS production at 10 uM/L using DCFH-DA by flow cytometry relative to control; format: functional, cell-based; method in brief: as §4
Craf/Cmyc [28] = assay: Induction apoptosis in mouse Craf/Cmyc cells assessed as ROS production at 10 uM/L using DCFH-DA by flow cytometry relative to control; format: functional, cell-based; method in brief: as §4
yA3 [29] = assay: Induction apoptosis in mouse yA3 cells assessed as ROS production at 10 uM/L using DCFH-DA by flow cytometry relative to control; format: functional, cell-based; method in brief: as §4
yA7 [30] = assay: Induction apoptosis in mouse yA7 cells assessed as ROS production at 10 uM/L using DCFH-DA by flow cytometry relative to control; format: functional, cell-based; method in brief: as §4
yB8 [31] = assay: Induction apoptosis in mouse yB8 cells assessed as ROS production at 10 uM/L using DCFH-DA by flow cytometry relative to control; format: functional, cell-based; method in brief: as §4
yD1 [32] = assay: Induction apoptosis in mouse yD1 cells assessed as ROS production at 10 uM/L using DCFH-DA by flow cytometry relative to control; format: functional, cell-based; method in brief: as §4
yD12 [33] = assay: Induction apoptosis in mouse yD12 cells assessed as ROS production at 10 uM/L using DCFH-DA by flow cytometry relative to control; format: functional, cell-based; method in brief: as §4

Sequence of DNA topoisomerase 2-alpha (Homo sapiens) (P11388 whole entry): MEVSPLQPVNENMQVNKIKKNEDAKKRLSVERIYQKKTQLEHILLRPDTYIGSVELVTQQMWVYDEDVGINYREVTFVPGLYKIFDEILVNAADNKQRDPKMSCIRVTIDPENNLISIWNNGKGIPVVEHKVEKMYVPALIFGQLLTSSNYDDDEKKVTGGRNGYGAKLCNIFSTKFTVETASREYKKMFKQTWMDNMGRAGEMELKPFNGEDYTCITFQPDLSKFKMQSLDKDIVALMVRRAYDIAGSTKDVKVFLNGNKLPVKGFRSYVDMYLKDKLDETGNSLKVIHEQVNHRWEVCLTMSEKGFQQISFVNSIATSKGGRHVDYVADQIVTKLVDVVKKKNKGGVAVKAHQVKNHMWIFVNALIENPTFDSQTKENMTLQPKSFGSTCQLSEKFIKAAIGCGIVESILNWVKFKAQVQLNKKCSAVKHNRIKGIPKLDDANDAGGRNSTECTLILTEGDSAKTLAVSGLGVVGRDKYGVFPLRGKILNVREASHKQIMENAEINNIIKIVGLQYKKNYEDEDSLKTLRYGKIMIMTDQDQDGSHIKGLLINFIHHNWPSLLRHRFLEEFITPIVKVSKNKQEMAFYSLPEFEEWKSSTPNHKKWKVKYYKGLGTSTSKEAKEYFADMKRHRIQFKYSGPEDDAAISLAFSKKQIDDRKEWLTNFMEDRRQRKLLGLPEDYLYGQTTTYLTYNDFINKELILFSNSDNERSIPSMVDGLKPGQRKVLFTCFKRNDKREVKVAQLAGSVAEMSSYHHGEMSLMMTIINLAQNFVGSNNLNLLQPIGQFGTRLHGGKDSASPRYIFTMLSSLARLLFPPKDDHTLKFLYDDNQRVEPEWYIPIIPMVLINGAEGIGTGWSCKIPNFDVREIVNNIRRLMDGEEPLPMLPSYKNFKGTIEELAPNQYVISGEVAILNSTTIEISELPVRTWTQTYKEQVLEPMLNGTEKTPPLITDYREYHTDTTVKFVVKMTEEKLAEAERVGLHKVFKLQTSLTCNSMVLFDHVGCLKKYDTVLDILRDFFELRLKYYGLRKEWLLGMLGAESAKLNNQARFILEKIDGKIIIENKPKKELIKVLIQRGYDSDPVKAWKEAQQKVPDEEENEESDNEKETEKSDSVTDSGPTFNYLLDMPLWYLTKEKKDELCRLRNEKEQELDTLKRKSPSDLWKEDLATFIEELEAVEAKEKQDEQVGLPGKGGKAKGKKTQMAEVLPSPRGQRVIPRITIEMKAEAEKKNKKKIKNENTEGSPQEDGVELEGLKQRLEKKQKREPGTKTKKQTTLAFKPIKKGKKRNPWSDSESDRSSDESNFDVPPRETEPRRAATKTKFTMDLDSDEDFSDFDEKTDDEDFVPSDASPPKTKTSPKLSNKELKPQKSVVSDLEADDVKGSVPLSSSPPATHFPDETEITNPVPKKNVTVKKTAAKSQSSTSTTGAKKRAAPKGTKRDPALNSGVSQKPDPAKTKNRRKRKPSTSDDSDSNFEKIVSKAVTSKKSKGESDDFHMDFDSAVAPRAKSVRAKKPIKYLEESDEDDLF

Activity (Nucleic Acid): inactive | Activity (Bos taurus): inactive | Activity [11]: inactive
Structure (SMILES): CC[C@@]1(OC(=O)NCCN2C(=O)CCCSSCCCC2=O)C(=O)OCc2c1cc1n(c2=O)Cc2cc3ccccc3nc2-1
IC50 (A-431): 1210 nM | IC50 (HeLa): 570 nM | IC50 (HL-60): 1550 nM | Activity (A2C12 [1]): Active | Activity (yB8 [2]): Active | Activity (yD12 [3]): Active | Activity (Mus musculus [4]): Active | Activity (yA7 [5]): Active | Activity (yA3 [6]): Active | Activity (B3 [7]): Active | Activity (Mus musculus [8]): Active | Activity (A2B1 [9]): Active | Activity (Craf/Cmyc [10]): Active | Activity (HUVEC): inactive

Activity (Nucleic Acid): inactive | Activity (Bos taurus): inactive | Activity [11]: inactive
Structure (SMILES): CC[C@@]1(OC(=O)NCCN2C(=O)CCCCCCCCC2=O)C(=O)OCc2c1cc1n(c2=O)Cc2cc3ccccc3nc2-1
IC50 (A-431): 1880 nM | IC50 (HeLa): 8300 nM | IC50 (HL-60): 12200 nM | Activity (A2C12 [1]): Active | Activity (yB8 [2]): Active | Activity (yD12 [3]): Active | Activity (Mus musculus [4]): Active | Activity (yA7 [5]): Active | Activity (yA3 [6]): Active | Activity (B3 [7]): Active | Activity (Mus musculus [8]): Active | Activity (A2B1 [9]): Active | Activity (Craf/Cmyc [10]): Active | Activity (A2B1 [12]): inactive | Activity (A2C12 [13]): inactive | Activity (B3 [14]): inactive | Activity (Mus musculus [15]): inactive | Activity (Mus musculus [16]): inactive | Activity (Craf/Cmyc [17]): inactive | Activity (yA3 [18]): inactive | Activity (yA7 [19]): inactive | Activity (yB8 [20]): inactive | Activity (yD1 [21]): inactive | Activity (yD12 [22]): inactive | Activity (A2B1 [23]): inactive | Activity (A2C12 [24]): inactive | Activity (B3 [25]): inactive | Activity (Mus musculus [26]): inactive | Activity (Mus musculus [27]): inactive | Activity (Craf/Cmyc [28]): inactive | Activity (yA3 [29]): inactive | Activity (yA7 [30]): inactive | Activity (yB8 [31]): inactive | Activity (yD1 [32]): inactive | Activity (yD12 [33]): inactive
